# Measurements: ChEMBL document CHEMBL1137434, “2-O-carboxymethylpyrogallol derivatives as PTP1B inhibitors with antihyperglycemic activity” (Bioorg Med Chem Lett, 2007)
# pIC50, pKi: −log10 of the molar value. Calls of active or inactive are those of the source. No cut-off for these calls is given here.
# Tests used:
# [1] = molecular target: T1, Tyrosine-protein phosphatase non-receptor type 1 (Homo sapiens, UniProt P18031); experiment: Inhibition of PTP1B after 10 mins
# T1 sequence (P18031 whole entry): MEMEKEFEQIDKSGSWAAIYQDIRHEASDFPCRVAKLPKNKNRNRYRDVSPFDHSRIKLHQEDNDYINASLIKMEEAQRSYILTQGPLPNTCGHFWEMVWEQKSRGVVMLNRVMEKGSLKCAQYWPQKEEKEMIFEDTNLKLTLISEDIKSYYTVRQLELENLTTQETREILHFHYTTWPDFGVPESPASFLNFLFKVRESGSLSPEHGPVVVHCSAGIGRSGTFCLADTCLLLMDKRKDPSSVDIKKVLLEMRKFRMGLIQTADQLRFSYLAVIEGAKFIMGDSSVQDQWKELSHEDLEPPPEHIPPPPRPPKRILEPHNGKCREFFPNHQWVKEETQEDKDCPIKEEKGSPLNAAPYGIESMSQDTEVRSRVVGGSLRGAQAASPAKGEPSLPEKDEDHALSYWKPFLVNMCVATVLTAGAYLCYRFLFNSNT
# [2] = molecular target: T2, Tyrosine-protein phosphatase non-receptor type 2 (Homo sapiens, UniProt P17706); experiment: Inhibition of TC-PTP after 10 mins
# T2 sequence (P17706 whole entry): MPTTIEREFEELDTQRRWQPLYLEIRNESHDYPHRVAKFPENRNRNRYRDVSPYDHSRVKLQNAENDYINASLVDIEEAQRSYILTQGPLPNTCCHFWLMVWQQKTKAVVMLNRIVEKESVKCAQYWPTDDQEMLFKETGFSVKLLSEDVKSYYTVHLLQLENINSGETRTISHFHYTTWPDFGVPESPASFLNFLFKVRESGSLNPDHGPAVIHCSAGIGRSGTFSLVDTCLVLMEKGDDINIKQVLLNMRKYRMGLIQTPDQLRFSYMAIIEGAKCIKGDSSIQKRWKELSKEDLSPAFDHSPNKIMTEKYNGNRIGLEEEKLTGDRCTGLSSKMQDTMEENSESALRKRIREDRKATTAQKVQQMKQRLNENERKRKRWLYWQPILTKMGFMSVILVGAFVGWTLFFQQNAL
# Summary of the method: (§1)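 Enzymes were preincubated 10 min with inhibitor in DMSO, then pNPP was added to start the reaction. Final mix: 2 mM pNPP, 50 mM Hepes, 5 mM EDTA, pH 7, plus 10% enzyme dilution buffer (Hepes, EDTA, 1 mM DTT, BSA). Enzyme levels were native PTP1B 40 nM, SHP-1cat 5 µg/mL, LAR-D1 and TC-PTP 33 U/mL, YOP 50 U/mL and YPTP-1 15 nM. IC50 came from an inhibitor concentration range, as means ± SD of 2–3 experiments.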
# [3] = molecular target: Tyrosine-protein phosphatase non-receptor type 6 (Homo sapiens, UniProt P29350); experiment: Inhibition of SHP-1 catalytic domain after 10 mins; summary of the method: as §1
# [4] = Inhibition of LAR-D1 after 10 mins; parameters: species or system Homo sapiens; summary of the method: as §1
# [5] = Inhibition of YOP after 10 mins; summary of the method: as §1
# [6] = molecular target: T3, Tyrosine-protein phosphatase 1 (Saccharomyces cerevisiae S288c, UniProt P25044); experiment: Inhibition of yeast PTP1 after 10 mins; summary of the method: as §1
# T3 sequence (P25044 whole entry): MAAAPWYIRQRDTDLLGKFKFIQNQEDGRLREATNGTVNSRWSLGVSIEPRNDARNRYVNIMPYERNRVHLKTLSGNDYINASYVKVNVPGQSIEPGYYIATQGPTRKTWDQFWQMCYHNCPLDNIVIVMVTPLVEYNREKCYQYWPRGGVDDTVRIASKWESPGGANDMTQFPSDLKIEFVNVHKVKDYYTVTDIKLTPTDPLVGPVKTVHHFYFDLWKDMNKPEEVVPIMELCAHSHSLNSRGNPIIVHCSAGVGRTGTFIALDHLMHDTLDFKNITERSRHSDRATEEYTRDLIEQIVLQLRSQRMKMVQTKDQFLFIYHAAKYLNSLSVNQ
# Homo sapiens = species: Homo sapiens; experiment: Selectivity for PTP1B over TC-PTP
# Mus musculus = species: Mus musculus; experiment: Antihyperglycemic activity in high fat diet induced C57BL/6JCr Slc mouse assessed as reduction in blood glucose level relative to control; format: functional, organism-based
# Summary of the method: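 Male C57BL/6J Cr Slc mice, 5 wk old and acclimatized 1 wk, were fed high-fat diet for 8 wk. They were then split into two groups of 7 and fed HFD or HFD plus drug for 4 wk; a lean LFD group served as control. After a 6 h fast, mice received glucose 1 g/kg ip. Tail-blood glucose was read at baseline and at 20, 40, 60, 90 and 120 min.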
# Chain of Tyrosine-protein phosphatase non-receptor type 6 (P29350 whole entry, the tested form may be a part): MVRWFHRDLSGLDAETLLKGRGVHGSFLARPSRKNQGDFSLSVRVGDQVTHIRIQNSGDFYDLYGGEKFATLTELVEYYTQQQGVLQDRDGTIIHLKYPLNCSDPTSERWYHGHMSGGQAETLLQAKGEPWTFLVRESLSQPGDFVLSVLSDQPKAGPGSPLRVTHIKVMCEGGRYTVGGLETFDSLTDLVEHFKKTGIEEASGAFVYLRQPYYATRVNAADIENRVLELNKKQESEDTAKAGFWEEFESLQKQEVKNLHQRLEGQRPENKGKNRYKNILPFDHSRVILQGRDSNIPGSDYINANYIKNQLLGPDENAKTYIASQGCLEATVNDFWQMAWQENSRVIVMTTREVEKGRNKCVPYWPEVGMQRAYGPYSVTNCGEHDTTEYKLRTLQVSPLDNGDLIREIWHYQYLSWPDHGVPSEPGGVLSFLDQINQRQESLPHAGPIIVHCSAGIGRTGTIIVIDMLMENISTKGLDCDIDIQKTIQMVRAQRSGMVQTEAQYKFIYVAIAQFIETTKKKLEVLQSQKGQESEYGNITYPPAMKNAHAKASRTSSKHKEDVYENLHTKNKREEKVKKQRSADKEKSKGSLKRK
pIC50 [1],pIC50 [2],pIC50 [3],pIC50 [4],pIC50 [5],pIC50 [6],Selectivity ratio (Homo sapiens),pKi [1],pKi [2],Compound,Activity (Mus musculus)
4.40,–,–,–,–,–,–,–,–,COc1cc(COc2cc(-c3ccccc3)cc(O)c2OCC(=O)O)cc(OC)c1,–
< 3.00,–,–,–,–,–,–,–,–,O=C(O)COc1c(O)cccc1OCc1ccc(C(F)(F)F)cc1,–
5.66,3.92,4.42,< 3.70,4.48,4.28,5,–,–,O=C(O)COc1c(O)cc(-c2cccc(C(F)(F)F)c2)cc1OCc1ccccc1,–
5.70,4.66,5.40,3.94,5.22,5.05,7,5.96,5.09,O=C(O)COc1c(O)cc(-c2cc(C(F)(F)F)cc(C(F)(F)F)c2)cc1OCc1ccc(C(F)(F)F)cc1,Active
< 3.00,–,–,–,–,–,–,–,–,O=C(O)COc1c(O)cccc1OCc1ccccc1,–
5.27,4.36,4.92,< 3.70,4.89,4.64,5,–,–,O=C(O)COc1c(O)cc(-c2ccc(C(F)(F)F)cc2)cc1OCc1ccc(C(F)(F)F)cc1,–
4.14,–,–,–,–,–,–,–,–,O=C(O)COc1c(O)cc(Br)cc1OCc1ccc(C(F)(F)F)cc1,–
< 3.00,–,–,–,–,–,–,–,–,O=C(O)COc1c(O)cc(-c2ccccc2)cc1O,–
4.89,4.02,4.60,< 3.70,4.47,4.77,5,–,–,O=C(O)COc1c(O)cc(-c2ccc(C(F)(F)F)cc2)cc1OCc1ccccc1,–
5.30,4.19,4.89,< 3.70,4.68,4.77,5,–,–,O=C(O)COc1c(O)cc(-c2cccc(C(F)(F)F)c2)cc1OCc1ccc(C(F)(F)F)cc1,–
4.03,–,–,–,–,–,–,–,–,O=C(O)COc1c(O)cc(-c2ccccc2)cc1OCc1ccccc1,–
3.52,–,–,–,–,–,–,–,–,O=C(O)COc1c(O)cc(Br)cc1OCc1ccccc1,–
4.77,–,–,–,–,–,–,–,–,O=C(O)COc1c(O)cc(-c2ccccc2)cc1OCc1ccc(C(F)(F)F)cc1,–
5.24,4.43,5.05,< 3.70,4.82,4.70,5,–,–,O=C(O)COc1c(O)cc(-c2cc(C(F)(F)F)cc(C(F)(F)F)c2)cc1OCc1ccccc1,–
